# Measurements from different studies.
# Lines come from different studies, so protocols differ.
# Cell line: PC-9
# Observed: cell growth or viability
# Time: 72 h
Structure (SMILES),technique,tested at,measurement,result
COc1ccc(NC(=O)NCc2cn(Cc3ccc(Cl)cc3)nn2)cc1,CCK-8,20 µM,viability,96.2%
COc1cccc(NC(=O)Nc2nc3cc(-c4ccc5ncn(CCN(C)C)c(=O)c5c4)ccc3s2)c1,MTT,,IC50,5.24 µM
O=C(Nc1ccc(-c2cn(Cc3ccc(Cl)cc3)nn2)cc1)Nc1ccccc1Br,CCK-8,50 µM,viability,103%
O=C(Nc1ccc(F)cc1)Nc1nc2cc(-c3ccc4ncn(CC5CC5)c(=O)c4c3)ccc2s1,MTT,,IC50,> 20 µM
O=C(Nc1ccc(Cl)cc1)Nc1ccc(-c2cn(Cc3ccc(Cl)cc3)nn2)cc1,CCK-8,50 µM,viability,81.3%
O=C(Nc1ccc(F)cc1)Nc1nc2cc(-c3ccc4ncn(CC(=O)N5CCOCC5)c(=O)c4c3)ccc2s1,MTT,,IC50,> 20 µM
COc1ccc(N(Cc2csc(-c3ccccc3)n2)C(=O)CCCCCC(=O)NO)cc1,MTT,,IC50,0.53 µM
O=C(Nc1cccc(-c2cn(Cc3ccc(Br)cc3)nn2)c1)Nc1ccccc1Br,CCK-8,50 µM,viability,92.6%
COc1ccc(NC(=O)NCc2cn(Cc3ccccc3C)nn2)cc1,CCK-8,20 µM,viability,94.4%
COc1ccc(N(Cc2csc(-c3ccc(Br)cc3)n2)C(=O)CCCCCC(=O)NO)cc1,MTT,,IC50,1.86 µM
O=C(NCc1cn(Cc2ccc(Cl)cc2)nn1)Nc1ccc(Cl)cc1,CCK-8,20 µM,viability,83.2%
COc1ccc(NC(=O)NCc2cn(Cc3ccc(C)cc3)nn2)cc1,CCK-8,20 µM,viability,105%
COc1ccc(NC(=O)Nc2nc3cc(-c4ccc5ncn(CCN6CCOCC6)c(=O)c5c4)ccc3s2)cc1,MTT,,IC50,> 20 µM
O=C(Nc1ccc(Cl)cc1)Nc1ccc(-c2cn(Cc3ccc(Br)cc3)nn2)cc1,CCK-8,20 µM,viability,71.5%
COc1ccc(NC(=O)Nc2cccc(-c3cn(Cc4ccc(Cl)cc4)nn3)c2)cc1,CCK-8,50 µM,viability,89.5%
O=C(NCc1cn(Cc2ccc(Cl)cc2)nn1)Nc1ccccc1Br,CCK-8,20 µM,viability,94.5%
CC(C)CCn1cnc2ccc(-c3ccc4sc(NC(=O)Nc5ccc(F)cc5)nc4c3)cc2c1=O,MTT,,IC50,9.09 µM
COc1ccc(NC(=O)Nc2ccc(-c3cn(Cc4ccc(C)cc4)nn3)cc2)cc1,CCK-8,20 µM,viability,87.1%
CCCCn1cnc2ccc(-c3ccc4sc(NC(=O)Nc5ccc(F)cc5)nc4c3)cc2c1=O,MTT,,IC50,6.17 µM
COc1ccc(NC(=O)Nc2ccc(-c3cn(Cc4ccc(Br)cc4)nn3)cc2)cc1,CCK-8,50 µM,viability,96.4%
